One block for each molecule: values may come before it. Activity calls are given as the source filed them. No cut-off for these calls is given here. Where a SMILES comes first, the peptide text is derived from it.
Key:
[1] = molecular target: Kelch-like ECH-associated protein 1 (Homo sapiens) (UniProt Q14145); assay: Inhibition of Keap1 interaction with Nrf2 in human THP1 cells assessed as increase in HO-1 mRNA expression at 100 uM from 2 to 8 hrs by qRT-PCR analysis; format: cell-based; details: THP-1
Sequence of Kelch-like ECH-associated protein 1 (Homo sapiens) (Q14145 whole entry): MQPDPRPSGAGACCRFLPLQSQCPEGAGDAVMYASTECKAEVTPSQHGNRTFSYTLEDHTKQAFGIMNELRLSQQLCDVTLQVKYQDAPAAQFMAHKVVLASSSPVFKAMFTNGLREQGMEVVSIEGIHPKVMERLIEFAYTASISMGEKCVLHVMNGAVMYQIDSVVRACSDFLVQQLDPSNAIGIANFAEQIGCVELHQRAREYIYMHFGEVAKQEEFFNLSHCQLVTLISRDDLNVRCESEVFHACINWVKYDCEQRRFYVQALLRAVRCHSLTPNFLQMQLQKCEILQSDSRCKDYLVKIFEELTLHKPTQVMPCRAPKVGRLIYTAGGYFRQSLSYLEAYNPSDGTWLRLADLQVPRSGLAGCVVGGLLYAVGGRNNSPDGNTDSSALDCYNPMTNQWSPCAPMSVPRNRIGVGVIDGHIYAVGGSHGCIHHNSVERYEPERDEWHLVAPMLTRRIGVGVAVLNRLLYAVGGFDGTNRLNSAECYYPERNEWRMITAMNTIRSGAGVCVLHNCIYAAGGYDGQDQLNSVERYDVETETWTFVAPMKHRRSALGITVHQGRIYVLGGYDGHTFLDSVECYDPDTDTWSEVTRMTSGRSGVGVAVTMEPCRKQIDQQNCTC
Summary of the method: (§1)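 Human THP-1 monocytes were incubated with peptide over a time course. HO-1 mRNA was measured by qRT-PCR and normalised to GAPDH mRNA. Data are means ± SEM, n = 3. A dose series of 7.5, 18.75, 37.5 and 75 μM was also tested by the same read-out.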

[2] = molecular target: Kelch-like ECH-associated protein 1 (Homo sapiens) (UniProt Q14145); assay: Inhibition of Keap1 interaction with Nrf2 in human THP1 cells assessed as increase in HO-1 mRNA expression at 100 uM from 3 to 6 hrs by qRT-PCR analysis; format: cell-based; details: THP-1; summary of the method: as §1
[3] = molecular target: Kelch-like ECH-associated protein 1 (Homo sapiens) (UniProt Q14145); assay: Inhibition of Keap1 interaction with Nrf2 in human THP1 cells assessed as increase in Nrf2 protein expression at 100 uM after 3 hrs by Western blot analysis; format: cell-based; details: THP-1
Summary of the method: (§2)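 THP-1 cells were incubated with peptide over a time course, alongside a peptide scrambled in the Keap1-binding 14mer region. Nrf2 protein was detected in cell lysates by Western blot.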

[4] = molecular target: Kelch-like ECH-associated protein 1 (Homo sapiens) (UniProt Q14145); assay: Inhibition of Keap1 interaction with Nrf2 in human THP1 cells assessed as increase in HO-1 protein expression at 100 uM at 12 hrs by Western blot analysis; format: cell-based; details: THP-1
Summary of the method: (§3)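 THP-1 monocytes were treated with peptide or the scrambled-sequence control peptide over a time course. HO-1 protein was assessed by Western blot. The blot shown is representative of n = 3 experiments.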

[5] = molecular target: Kelch-like ECH-associated protein 1 (Homo sapiens) (UniProt Q14145); assay: Inhibition of Keap1 interaction with Nrf2 in human THP1 cells assessed as increase in HO-1 protein expression at 37.5 uM by Western blot analysis; format: cell-based; details: THP-1
[6] = molecular target: Kelch-like ECH-associated protein 1 (Homo sapiens) (UniProt Q14145); assay: Inhibition of Keap1 interaction with Nrf2 in human THP1 cells assessed as increase in HO-1 mRNA expression at 75 uM at 6 hrs by qRT-PCR analysis relative to control; format: cell-based; details: THP-1; summary of the method: as §1
THP-1 [7] = assay: Upregulation of Nrf2 mRNA expression in human THP1 cells at 100 uM by qRT-PCR analysis; format: functional, cell-based
THP-1 [8] = assay: Antiinflammatory activity in human THP1 cells assessed as inhibition of LPS-induced TNFalpha mRNA expression at 100 uM incubated for 4 hrs prior to LPS-stimulation measured after 3 hrs by qRT-PCR analysis
[9] = molecular target: Kelch-like ECH-associated protein 1 (Homo sapiens) (UniProt Q14145); assay: Inhibition of Keap1 interaction with Nrf2 in human THP1 cells assessed as increase in HO-1 protein expression by Western blot analysis; format: cell-based; details: THP-1; summary of the method: as §3
[10] = molecular target: Kelch-like ECH-associated protein 1 (Homo sapiens) (UniProt Q14145); assay: Inhibition of Keap1 interaction with Nrf2 in human THP1 cells assessed as increase in HO-1 protein expression at 100 uM at 9 to 16 hrs by Western blot analysis; format: cell-based; details: THP-1; summary of the method: as §3
[11] = molecular target: Kelch-like ECH-associated protein 1 (Homo sapiens) (UniProt Q14145); assay: Inhibition of Keap1 interaction with Nrf2 in human THP1 cells assessed as increase in Nrf2 protein expression at 100 uM from 1 to 6 hrs by Western blot analysis; format: cell-based; details: THP-1; summary of the method: as §2

SMILES: CC[C@H](C)[C@H](NC(=O)[C@@H]1CCCN1C(=O)[C@H](CC(C)C)NC(=O)[C@H](Cc1ccccc1)NC(=O)[C@H](CCC(=O)O)NC(=O)CNC(=O)[C@@H](NC(=O)[C@H](CCC(=O)O)NC(=O)[C@H](CCC(=O)O)NC(=O)[C@H](CC(=O)O)NC(=O)[C@H](CC(C)C)NC(=O)[C@H](CCC(N)=O)NC(=O)[C@@H](N)CC(C)C)[C@@H](C)O)C(=O)N[C@@H](CCC(N)=O)C(=O)O
inhibition [1]: inactive

SMILES: CC(C)C[C@H](NC(=O)[C@H](Cc1ccccc1)NC(=O)[C@H](CCC(=O)O)NC(=O)CNC(=O)[C@@H](NC(=O)[C@H](CCC(=O)O)NC(=O)[C@H](CCC(=O)O)NC(=O)[C@H](CC(=O)O)NC(=O)[C@H](CC(C)C)NC(=O)[C@H](CCC(N)=O)NC(=O)[C@H](CC(C)C)NC(=O)[C@H](CCC(N)=O)NC(=O)[C@H](C)NC(=O)[C@H](Cc1ccccc1)NC(=O)[C@H](Cc1ccccc1)NC(=O)[C@H](C)NC(=O)[C@H](CCCNC(=N)N)NC(=O)[C@H](CCCNC(=N)N)NC(=O)[C@H](CCCNC(=N)N)NC(=O)[C@H](CCC(N)=O)NC(=O)[C@H](CCCNC(=N)N)NC(=O)[C@H](CCCNC(=N)N)NC(=O)[C@H](CCCCN)NC(=O)[C@H](CCCCN)NC(=O)[C@H](CCCNC(=N)N)NC(=O)CNC(=O)[C@@H](N)Cc1ccc(O)cc1)[C@@H](C)O)C(=O)O (H-YGRKKRRQRRRAFFAQLQLDEETGEFL-OH)
inhibition [2]: inactive

SMILES: CC(C)C[C@H](NC(=O)[C@H](CCCNC(=N)N)NC(=O)[C@H](CCCNC(=N)N)NC(=O)[C@H](CCCNC(=N)N)NC(=O)[C@H](CCC(N)=O)NC(=O)[C@H](CCCNC(=N)N)NC(=O)[C@H](CCCNC(=N)N)NC(=O)[C@H](CCCCN)NC(=O)[C@H](CCCCN)NC(=O)[C@H](CCCNC(=N)N)NC(=O)CNC(=O)[C@@H](N)Cc1ccc(O)cc1)C(=O)N[C@@H](CC(=O)O)C(=O)N[C@@H](CCC(=O)O)C(=O)N[C@@H](CCC(=O)O)C(=O)N[C@H](C(=O)NCC(=O)N[C@@H](CCC(=O)O)C(=O)N[C@@H](Cc1ccccc1)C(=O)N[C@@H](CC(C)C)C(=O)N1CCC[C@H]1C(=O)O)[C@@H](C)O
inhibition [2]: Active

More lines, main results first:

inhibition [3]: Active
inhibition [4]: Active
inhibition [5]: Active
fold change (FC) [6]: 24
inhibition [2]: inactive
inhibition [9]: Dose-dependent effect
SMILES: CC[C@H](C)[C@H](NC(=O)[C@@H]1CCCN1C(=O)[C@H](CC(C)C)NC(=O)[C@H](Cc1ccccc1)NC(=O)[C@H](CCC(=O)O)NC(=O)CNC(=O)[C@@H](NC(=O)[C@H](CCC(=O)O)NC(=O)[C@H](CCC(=O)O)NC(=O)[C@H](CC(=O)O)NC(=O)[C@H](CC(C)C)NC(=O)[C@H](CCC(N)=O)NC(=O)[C@H](CC(C)C)NC(=O)[C@H](CCCNC(=N)N)NC(=O)[C@H](CCCNC(=N)N)NC(=O)[C@H](CCCNC(=N)N)NC(=O)[C@H](CCC(N)=O)NC(=O)[C@H](CCCNC(=N)N)NC(=O)[C@H](CCCNC(=N)N)NC(=O)[C@H](CCCCN)NC(=O)[C@H](CCCCN)NC(=O)[C@H](CCCNC(=N)N)NC(=O)CNC(=O)[C@@H](N)Cc1ccc(O)cc1)[C@@H](C)O)C(=O)N[C@@H](CCC(N)=O)C(=O)O
Activity (THP-1 [7]): inactive
inhibition at 100 µM (THP-1 [8]): 61%

inhibition [10]: inactive
inhibition [1]: inactive
inhibition [11]: inactive
SMILES: CC[C@H](C)[C@H](NC(=O)[C@H](CC(=O)O)NC(=O)[C@@H](NC(=O)CNC(=O)[C@H](Cc1ccccc1)NC(=O)[C@H](CCC(=O)O)NC(=O)[C@H](CCCNC(=N)N)NC(=O)[C@H](CCCNC(=N)N)NC(=O)[C@H](CCCNC(=N)N)NC(=O)[C@H](CCC(N)=O)NC(=O)[C@H](CCCNC(=N)N)NC(=O)[C@H](CCCNC(=N)N)NC(=O)[C@H](CCCCN)NC(=O)[C@H](CCCCN)NC(=O)[C@H](CCCNC(=N)N)NC(=O)CNC(=O)[C@@H](N)Cc1ccc(O)cc1)[C@@H](C)O)C(=O)N[C@@H](CCC(N)=O)C(=O)N[C@@H](CC(C)C)C(=O)N[C@H](C(=O)N[C@@H](CCC(=O)O)C(=O)N1CCC[C@H]1C(=O)N[C@@H](CCC(N)=O)C(=O)N[C@@H](CC(C)C)C(=O)N[C@@H](CCC(=O)O)C(=O)O)[C@@H](C)CC (H-YGRKKRRQRRREFGTDIQLIEPQLE-OH)
